NPY Y2 blocker: NPY-Y2 (human) receptor antagonism; NPY-Y2 expressing cells, antagonist mode; inhibition, % at 2.7 µM; 140,000 tested, 0.99% active
NPY1 pot ag: potentiates or activates human NPY-Y1 receptor | P25929 | NPY-Y1 expressing cells, potentiator/agonist activation | activation, % at 3.6 µM | 220,000 tested, 0.37% active | AID 1304; in the data active = activation above about 33%, passing the limit was not always enough;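 note: cells stimulated with NPY at EC10 then isoproterenol at EC100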
Target sequence (P25929 whole entry, looked up): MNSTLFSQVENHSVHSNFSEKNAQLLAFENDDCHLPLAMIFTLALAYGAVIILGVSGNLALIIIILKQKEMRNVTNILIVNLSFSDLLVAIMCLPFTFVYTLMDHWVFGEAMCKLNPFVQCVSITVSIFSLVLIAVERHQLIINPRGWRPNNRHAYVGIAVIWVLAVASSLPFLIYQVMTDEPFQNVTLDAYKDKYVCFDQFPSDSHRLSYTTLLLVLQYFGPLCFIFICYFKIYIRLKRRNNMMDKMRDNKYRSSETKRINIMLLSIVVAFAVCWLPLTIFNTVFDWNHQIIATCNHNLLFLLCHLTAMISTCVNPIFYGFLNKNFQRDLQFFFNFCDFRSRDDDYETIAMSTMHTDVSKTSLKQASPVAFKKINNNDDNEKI
NPY Y1 blocker: NPY-Y1 (human) receptor antagonism; 200,000 tested, 1% active; P25929; inhibition, % at 3.6 µM; HEK293-CNG Y1 cells, membrane potential fluorescence; NPY at EC95, then isoproterenol;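 active = inhibition above the campaign mean inhibition of all tested compounds plus 3 SD, cut at about 20% in these data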
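Material: HEK293 cells co-expressing NPY Y1 receptor and cyclic-nucleotide gated channel. Timing: compound incubation 1 h at room temperature, readout 45 min post-stimulation. Signal: fluorescence, membrane potential probe.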
NPY2 pot ag: potentiates or activates human NPY-Y2 receptor; P49146; activation, % at 3.6 µM; 220,000 tested, 0.45% active; cells expressing NPY-Y2, potentiator/agonist read-out; in the data active = activation above about 27%;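 note: cells stimulated with NPY near EC25 plus isoproterenol at EC100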
NPY-Y1 ant conf: human NPY-Y1 antagonism, confirmation; HEK293-CNG NPY-Y1, membrane potential fluorescence, cAMP; NPY challenge against isoproterenol-raised cAMP; inhibition, % at 3.6 µM; 1,200 tested, 21% active; shares compounds with NPY Y1 blocker; in the data active = inhibition above about 20%
NPY-Y2 antag ct: antagonizes human NPY-Y2, counter-screen to NPY-Y1 antagonists; shares compounds with NPY Y1 blocker; HEK293 NPY-Y2 CNG membrane potential fluorescence, antagonism; cells given NPY, then isoproterenol; inhibition, % at 3.6 µM; 1,200 tested, 28% active; AID 1255
Large screens that a line does not name were inactive (follow-up assays come after a bar, where shown). A selection: hits, their analogues and other compounds. The true share with any hit is near 1.9%. Cut-off read from the data, not from the text of the source, unless noted: active = inhibition above about 17%; inactive = the rest.

N#Cc1nc(-c2ccco2)oc1N1CCCC1	none
CCOC(=O)C1(CC2CCCCO2)CCN(Cc2nccn2-c2cccc(C)c2)CC1 (stereo not given)	none (no result: NPY Y2 blocker)
COc1cccc2sc(Nc3nc(-c4cc5ccccc5oc4=O)cs3)nc12	none
C=CCNCCCCOc1c(Cl)cc(C)cc1Br	NPY Y1 blocker 20.8 | NPY-Y1 ant conf inactive | NPY-Y2 antag ct 17.8
CCOC(=O)C1CCN(c2ncnc3c2cnn3-c2ccccc2)CC1	none
N#Cc1c(N2CCN(C(=O)c3ccccc3Cl)CC2)nc(-c2ccccc2)c2c1CCCC2	none
CC(=O)CSc1nnc(-c2ccc3c(c2)OCO3)o1	NPY Y1 blocker 20.6 | NPY-Y1 ant conf inactive | NPY-Y2 antag ct inactive
CCCCNc1nc2ccccc2n1CC(=O)Nc1c(C)cccc1CC	NPY Y1 blocker 31 | NPY-Y1 ant conf inactive | NPY-Y2 antag ct inactive
CCOC(=O)c1c(NC(C)=O)sc2c(OCC(O)CNC(C)(C)C)c(Br)ccc12 (stereo not given)	NPY Y1 blocker 122.2 (no result: NPY Y2 blocker) | NPY-Y1 ant conf 97.7 | NPY-Y2 antag ct 115.1
CCCCOc1c(Cl)cc(CNC(C)(C)CO)cc1OCC	NPY Y1 blocker 23.5 | NPY-Y1 ant conf inactive | NPY-Y2 antag ct inactive
CC1(C)C(CSc2nc3ccccc3[nH]2)C1(Cl)Cl (stereo not given)	NPY Y1 blocker 91.8 (no result: NPY Y2 blocker) | NPY-Y1 ant conf 90.0 | NPY-Y2 antag ct 110.4
CCCCNc1nc2ccccc2n1CC(=O)N1CCc2ccccc2C1	NPY Y1 blocker 23 | NPY-Y1 ant conf inactive | NPY-Y2 antag ct inactive
O=[N+]([O-])c1ccc(NCCNS(=O)(=O)c2ccccc2)c(C(F)(F)F)c1	none
Cc1ccc(-c2n[nH]c(=S)n2/N=C/c2c(C)nn(-c3ccccc3)c2C)cc1	none
CCN(CC)CCCNc1nc2ccccc2[nH]1	NPY Y1 blocker 30.1 | NPY-Y1 ant conf inactive | NPY-Y2 antag ct inactive
CSc1ccc(CN2CCC(CO)(Cc3ccc(Cl)cc3)CC2)cc1	NPY Y1 blocker 52.3 (no result: NPY Y2 blocker) | NPY-Y1 ant conf 39.2 | NPY-Y2 antag ct 47.9
CS(=O)(=O)Nc1cccc(C2=NN(C(=O)c3ccccc3Cl)C(c3ccccc3O)C2)c1 (stereo not given)	none
CCN(CC)c1ncnc2scc(C3COc4ccccc4O3)c12 (stereo not given)	NPY Y1 blocker 38.0 | NPY-Y1 ant conf inactive | NPY-Y2 antag ct inactive
COc1ccc(CCC(=O)N2CCCSC2=Nc2ccc(C(C)=O)cc2)cc1	none
COc1ccc(-c2ncccc2OC(=O)C23CC4CC(CC(C4)C2)C3)cc1OC	none
CCCCNCCOc1ccccc1-c1ccccc1	NPY Y1 blocker 30 | NPY-Y1 ant conf inactive | NPY-Y2 antag ct inactive
CCCCN1C(=O)C(=O)N(CC(=O)Nc2cc(OCC)c(N3CCOCC3)cc2OCC)C1=O	none (no result: NPY Y2 blocker)
CCOC(=O)C1(CC2CCCCO2)CCN(Cc2c(C)cc(C)cc2-n2cccn2)CC1 (stereo not given)	NPY Y1 blocker 24 (no result: NPY Y2 blocker) | NPY-Y1 ant conf inactive | NPY-Y2 antag ct inactive
COc1ccc(C(=O)c2coc3ccc(O)c(CN4CCCC4)c23)cc1	NPY Y1 blocker 21.2 | NPY-Y1 ant conf inactive | NPY-Y2 antag ct 20.8
CCOc1cc(C)c(S(=O)(=O)Nc2ccc3cn[nH]c3c2)cc1C	none
COc1ccc(C)cc1N(C(=O)COc1cccc(F)c1)c1nc2ccccc2s1	none
CCOc1ccc(N=C(NN)c2ccc3ccccc3n2)cc1	NPY Y1 blocker 24 | NPY-Y1 ant conf inactive | NPY-Y2 antag ct inactive
O=C(Cn1c(C(=O)N2CCN(C3CCCCC3)CC2)cc2sccc21)c1ccccc1	NPY Y1 blocker 22 | NPY-Y1 ant conf inactive | NPY-Y2 antag ct inactive
O=S(=O)(Nc1nc2ccccc2nc1N1CCN(c2ccccc2)CC1)c1ccc(F)cc1	none
COC(=O)C1=CN(CCOC23CC4CC(CC(C4)C2)C3)C=C(C(=O)OC)C1c1ccsc1	NPY Y1 blocker 31.2 (no result: NPY Y2 blocker) | NPY-Y1 ant conf 40.8 | NPY-Y2 antag ct 23.6
Cc1cccc2nc(-c3cccnc3)c(NCCC(C)C)n12	NPY Y1 blocker 22 (no result: NPY Y2 blocker) | NPY-Y1 ant conf inactive | NPY-Y2 antag ct inactive
O=C(COC(=O)COc1ccc2ccccc2c1)NCC(F)(F)F	NPY Y1 blocker 28.7 (no result: NPY Y2 blocker) | NPY-Y1 ant conf inactive | NPY-Y2 antag ct inactive
COC(=O)CSc1nnc(-c2ccc(S(=O)(=O)N3CCC(C)CC3)cc2)o1	none
COc1ccc(C)cc1N(C(=O)c1ccc(F)cc1)c1nc2ccccc2s1	NPY Y1 blocker 22.3 | NPY-Y1 ant conf inactive | NPY-Y2 antag ct inactive
COc1ccc(C(=O)Nn2c(SCc3ccc([N+](=O)[O-])cc3)nc3ccccc3c2=O)cc1	none
Cc1cc2ncn(-c3ncnc4scc(-c5ccccc5)c34)c2cc1C	NPY Y1 blocker 31 | NPY-Y1 ant conf inactive | NPY-Y2 antag ct inactive
Brc1ccc(-c2nnc3c4ccccc4nc(N4CCOCC4)n23)cc1	none
COc1ccc(OC)c(/C=N/NC(=O)CNC(=O)c2ccc(S(=O)(=O)N3CCOCC3)cc2)c1	none
COc1ccc(OC)c(NC(=O)Nc2cc(C(=O)O)ccc2C)c1	none (no result: NPY Y2 blocker)
O=C(Nc1c2c(nn1-c1ccc(F)cc1)CS(=O)(=O)C2)C12CC3CC(CC(C3)C1)C2	NPY Y1 blocker 33.3 | NPY-Y1 ant conf inactive | NPY-Y2 antag ct inactive
COc1cccc2cc(-c3nc(-c4cccs4)cs3)c(=O)oc12	none
CCCCn1c(SCC(=O)NC(C)CC)nc2ccc(N3CCOCC3)cc2c1=O (stereo not given)	NPY Y1 blocker 23.3 | NPY-Y1 ant conf inactive | NPY-Y2 antag ct inactive
COc1ccc(C(O)C(CN2CCOCC2)c2ccccc2)cc1F (stereo not given)	none
CC1CCCN(CCCOc2ccccc2-c2ccccc2)C1 (stereo not given)	NPY Y1 blocker 25 (no result: NPY Y2 blocker) | NPY-Y1 ant conf inactive | NPY-Y2 antag ct inactive
N#Cc1c(N2CCN(C(=O)c3ccccc3)CC2)nc(-c2ccccc2)c2c1CCCC2	NPY Y1 blocker 26.7 | NPY-Y1 ant conf inactive | NPY-Y2 antag ct inactive
COC(=O)c1ccc(CSc2nc3ccccc3c(=O)n2-c2ccc(OC)c(OC)c2)o1	none
COc1ccccc1C(=O)C1CCCN(C(=O)CN2CCCCC2=O)C1 (stereo not given)	none (no result: NPY Y2 blocker)
COCCCNCCOc1ccccc1-c1ccccc1	none
CN(Cc1c(C(=O)N2CCc3ccccc3C2)nc2ccc(Cl)cn12)C(C1CC1)C1CC1	NPY Y1 blocker 25.5 (no result: NPY Y2 blocker) | NPY-Y1 ant conf inactive | NPY-Y2 antag ct inactive
Cc1ccc(-c2nc3cnccn3c2Nc2c(C)cccc2C)o1	none
CC(C)=C(NC(=O)c1ccccc1)C(=O)N1CCOCC1	NPY Y1 blocker 22 | NPY-Y1 ant conf inactive | NPY-Y2 antag ct inactive
N=C1C(c2ccccc2)=C(O)CN1c1cccc2ccccc12	none (no result: NPY Y2 blocker)
N#CC1=C(N)Oc2n[nH]c(-c3cccnc3)c2C1c1ccc([N+](=O)[O-])o1 (stereo not given)	none (no result: NPY Y2 blocker)
O=C(NC(NC(=S)Nc1c(Cl)cccc1Cl)C(Cl)(Cl)Cl)OCc1ccccc1 (stereo not given)	NPY Y1 blocker 22 | NPY-Y1 ant conf inactive | NPY-Y2 antag ct inactive

Bioassay records from PubChem.
